According to ChEMBL document CHEMBL1149144, “Structure-based design of potent retinoid X receptor alpha agonists” (J Med Chem, 2004):

Experiments:
[1] = target: T1, Retinoic acid receptor RXR-alpha (Homo sapiens, UniProt P19793); assay: Binding affinity for retinoid X receptor alpha (RXRalpha), using 9-cis-[3H]-retinoic acid
T1 sequence (P19793 whole entry): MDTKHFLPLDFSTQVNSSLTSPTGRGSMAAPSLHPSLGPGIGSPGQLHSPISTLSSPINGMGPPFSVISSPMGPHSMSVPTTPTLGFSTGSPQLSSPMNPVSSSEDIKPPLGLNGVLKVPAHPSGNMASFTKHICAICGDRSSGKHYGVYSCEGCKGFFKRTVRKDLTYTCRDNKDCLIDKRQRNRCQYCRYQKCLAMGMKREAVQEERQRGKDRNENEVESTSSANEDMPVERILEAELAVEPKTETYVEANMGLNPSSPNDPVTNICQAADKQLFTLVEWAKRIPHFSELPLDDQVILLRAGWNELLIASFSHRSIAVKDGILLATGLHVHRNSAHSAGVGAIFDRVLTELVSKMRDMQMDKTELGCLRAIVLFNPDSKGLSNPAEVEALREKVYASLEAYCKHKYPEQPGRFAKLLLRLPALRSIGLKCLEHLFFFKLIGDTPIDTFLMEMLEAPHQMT
How it was run: (§1)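 Scintillation proximity binding assay; Ki from competition of 2.5 nM 9-cis-RA at RXRα and RARα, with test compound up to 10 µM.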

[2] = target: T2, Retinoic acid receptor alpha (Homo sapiens, UniProt P10276); assay: Effective concentration for Retinoic acid receptor alpha activity in CV-1 cells; type: functional, cell-based
T2 sequence (P10276 whole entry): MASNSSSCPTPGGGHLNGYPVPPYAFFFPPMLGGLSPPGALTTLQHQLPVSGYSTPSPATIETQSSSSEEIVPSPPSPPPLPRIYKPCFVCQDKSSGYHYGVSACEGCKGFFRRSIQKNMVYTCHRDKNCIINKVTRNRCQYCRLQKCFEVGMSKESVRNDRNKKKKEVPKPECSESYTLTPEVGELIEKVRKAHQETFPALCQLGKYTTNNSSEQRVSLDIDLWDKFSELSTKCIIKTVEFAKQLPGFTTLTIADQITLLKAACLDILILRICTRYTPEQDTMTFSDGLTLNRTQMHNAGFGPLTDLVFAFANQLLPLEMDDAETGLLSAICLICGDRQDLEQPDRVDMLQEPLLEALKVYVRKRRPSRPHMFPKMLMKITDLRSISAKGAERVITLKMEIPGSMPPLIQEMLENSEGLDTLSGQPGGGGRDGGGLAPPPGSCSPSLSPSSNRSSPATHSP
How it was run: (§2)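 CV-1 monkey kidney cells transiently transfected with a full-length hRXRα expression vector (RXRα) or a GAL4-hRARα vector (RARα), each with an RXRα- or RARα-responsive reporter gene construct. Top concentration 10 µM; EC50 calculated from the reporter response.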

[3] = target: T1, Retinoic acid receptor RXR-alpha; assay: Effective concentration for Retinoid X receptor alpha activity in CV-1 cells; Partial agonist; type: functional, cell-based; how it was run: as §2
[4] = target: T2, Retinoic acid receptor alpha; assay: Binding affinity for retinoic acid receptor alpha (RARalpha), using 9-cis-[3H]-retinoic acid; how it was run: as §1
[5] = target: T1, Retinoic acid receptor RXR-alpha; assay: Effective concentration for Retinoid X receptor alpha activity in CV-1 cells; type: functional, cell-based; how it was run: as §2
Mus musculus [6] = assay: Effect on percent change in weight of liver to body at 30 mg/kg was measured in vivo in mice; type: functional
How it was run: (§3)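 Male diabetic db/db mice given vehicle or compound in vehicle orally.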

Rattus norvegicus [7] = assay: Effect on aspartate aminotransferase release by liver at 10 mg/kg was measured in vivo in rats; type: functional
How it was run: (§4)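 Male Zucker diabetic fatty (ZDF) rats dosed orally with vehicle or compound in vehicle.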

Mus musculus [8] = assay: Antihyperglycemic activity of compound at 100 mg/kg was measured as percent glycosylated hemoglobin in vivo in mice; type: functional; how it was run: as §3
Rattus norvegicus [9] = assay: Effect on nonesterified free fatty acid at 10 mg/kg was measured in vivo in rats; type: functional; how it was run: as §4
Rattus norvegicus [10] = assay: Effect on percent change in weight of liver to body at 3 mg/kg was measured in vivo in rats; type: functional; how it was run: as §4
Rattus norvegicus [11] = assay: Effect on percent change in weight of liver to body at 10 mg/kg was measured in vivo in rats; type: functional; how it was run: as §4
Rattus norvegicus [12] = assay: Antihyperglycemic activity of compound was determined in vivo in rats; type: functional
How it was run: (§5)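 Male Zucker diabetic fatty (ZDF) rats were given the test agent orally in vehicle, with a vehicle-only control group.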

Rattus norvegicus [13] = assay: Effect on lipid hydrolysis at 30 mg/kg was measured in vivo in rats; type: functional; how it was run: as §5
Mus musculus [14] = assay: Effect on aspartate aminotransferase release by liver at 10 mg/kg was measured in vivo in mice; type: functional; how it was run: as §3
Mus musculus [15] = assay: Effect on nonesterified free fatty acid at 30 mg/kg was measured in vivo in mice; type: functional; how it was run: as §3
Mus musculus [16] = assay: Antihyperglycemic activity of compound at 30 mg/kg was measured as percent glycosylated hemoglobin in vivo in mice; type: functional; how it was run: as §3
Mus musculus [17] = assay: Effect on lipid hydrolysis at 10 mg/kg was measured in vivo in mice; type: functional
How it was run: (§6)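 Male diabetic db/db mice were given the test agent orally in vehicle, with a vehicle-only control group.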

Rattus norvegicus [18] = assay: Antihyperglycemic activity of compound at 3 mg/kg was determined in vivo in rats; type: functional; how it was run: as §5
Mus musculus [19] = assay: Effect on aspartate aminotransferase release by liver at 100 mg/kg was measured in vivo in mice; type: functional; how it was run: as §3
Rattus norvegicus [20] = assay: Antihyperglycemic activity of compound at 3 mg/kg was measured as percent glycosylated hemoglobin in vivo in rats; type: functional; how it was run: as §4
Rattus norvegicus [21] = assay: Effect on nonesterified free fatty acid at 3 mg/kg was measured in vivo in rats; type: functional; how it was run: as §4
Mus musculus [22] = assay: Effect on nonesterified free fatty acid at 100 mg/kg was measured in vivo in mice; type: functional; how it was run: as §3
Mus musculus [23] = assay: Antihyperglycemic activity of compound at 10 mg/kg was measured as percent glycosylated hemoglobin in vivo in mice; type: functional; how it was run: as §3
Mus musculus [24] = assay: Effect on lipid hydrolysis at 100 mg/kg was measured in vivo in mice; type: functional; how it was run: as §6
Mus musculus [25] = assay: Effect on percent change in weight of liver to body at 10 mg/kg was measured in vivo in mice; type: functional; how it was run: as §3
Rattus norvegicus [26] = assay: Antihyperglycemic activity of compound at 10 mg/kg was measured as percent glycosylated hemoglobin in vivo in rats; type: functional; how it was run: as §4
Rattus norvegicus [27] = assay: Effect on lipid hydrolysis at 10 mg/kg was measured in vivo in rats; type: functional; how it was run: as §5
Rattus norvegicus [28] = assay: Effect on percent change in weight of liver to body at 30 mg/kg was measured in vivo in rats; type: functional; how it was run: as §4
Mus musculus [29] = assay: Antihyperglycemic activity of compound at 100 mg/kg was determined in vivo in mice; type: functional; how it was run: as §6
Mus musculus [30] = assay: Effect on percent change in weight of liver to body at 100 mg/kg was measured in vivo in mice; type: functional; how it was run: as §3
Rattus norvegicus [31] = assay: Effect on aspartate aminotransferase release by liver at 3 mg/kg was measured in vivo in rats; type: functional; how it was run: as §4
Rattus norvegicus [32] = assay: Effect on nonesterified free fatty acid at 30 mg/kg was measured in vivo in rats; type: functional; how it was run: as §4
Mus musculus [33] = assay: Antihyperglycemic activity of compound at 30 mg/kg was determined in vivo in mice; type: functional; how it was run: as §6
Mus musculus [34] = assay: Effect on nonesterified free fatty acid at 10 mg/kg was measured in vivo in mice; type: functional; how it was run: as §3
Rattus norvegicus [35] = assay: Antihyperglycemic activity of compound at 10 mg/kg was determined in vivo in rats; type: functional; how it was run: as §5
Rattus norvegicus [36] = assay: Effect on aspartate aminotransferase release by liver at 30 mg/kg was measured in vivo in rats; type: functional; how it was run: as §4
Mus musculus [37] = assay: Antihyperglycemic activity of compound at 10 mg/kg was determined in vivo in mice; type: functional; how it was run: as §6
Mus musculus [38] = assay: Effect on lipid hydrolysis at 30 mg/kg was measured in vivo in mice; type: functional; how it was run: as §6
Mus musculus [39] = assay: Effect on aspartate aminotransferase release by liver at 30 mg/kg was measured in vivo in mice; type: functional; how it was run: as §3
Rattus norvegicus [40] = assay: Antihyperglycemic activity of compound at 30 mg/kg was measured as percent glycosylated hemoglobin in vivo in rats; type: functional; how it was run: as §4
Rattus norvegicus [41] = assay: Effect on lipid hydrolysis at 3 mg/kg was measured in vivo in rats; type: functional; how it was run: as §5

## CCCOc1cc2c(cc1C1CCCc3oc(/C=C/C(=O)O)cc31)C(C)(C)CCC2(C)C (stereo not given)
[1]
  Ki: 100 nM
[2]
  EC50: > 10000 nM
[3]
  EC50: 137 nM
[4]
  Ki: > 1000 nM

## CC1(C)CCC(C)(C)c2cc(C3CCCc4sc(/C=C/C(=O)O)cc43)ccc21 (stereo not given)
[1]
  Ki: 40 nM
[2]
  EC50: > 10000 nM
[5]
  EC50: 20 nM
[4]
  Ki: > 1000 nM

## CC1(C)CCC(C)(C)c2cc(C3CCCc4oc(C(=O)O)cc43)ccc21 (stereo not given)
[1]
  Ki: > 3000 nM
[5]
  EC50: > 10000 nM
[4]
  Ki: > 1000 nM

## CC(=CC(=O)O)c1cc2c(o1)CCCC2c1ccc2c(c1)C(C)(C)CCC2(C)C (stereo not given)
[1]
  Ki: 63 nM
[2]
  EC50: > 10000 nM
[5]
  EC50: 60 nM
[4]
  Ki: > 1000 nM

## Cc1oc(/C=C/C(=O)O)cc1Cc1ccc2c(c1)C(C)(C)CCC2(C)C
[1]
  Ki: 158 nM
[2]
  EC50: > 10000 nM
[5]
  EC50: 106 nM
[4]
  Ki: > 1000 nM

## COc1cc2c(cc1C1CCCc3oc(/C=C/C(=O)O)cc31)C(C)(C)CCC2(C)C (stereo not given)
[1]
  Ki: 20 nM
[2]
  EC50: > 10000 nM
[3]
  EC50: 48 nM
[4]
  Ki: > 1000 nM

## CC1(C)CCC(C)(C)c2cc(C3CCCc4oc(/C=C/C(=O)O)cc43)ccc21 (racemic)
Mus musculus [6]
  Activity: 8.58%
Rattus norvegicus [7]
  Activity: 108 U l-1
Mus musculus [8]
  Activity: 8.51%
Rattus norvegicus [9]
  Activity: 0.49 m equiv l-1
Rattus norvegicus [10]
  Activity: 5.74%
Rattus norvegicus [11]
  Activity: 6.56%
Rattus norvegicus [12]
  Activity: 118 mg/dL
Rattus norvegicus [13]
  Activity: 1353 mg/dL
Mus musculus [14]
  Activity: 137 U l-1
Mus musculus [15]
  Activity: 0.56 m equiv l-1
Mus musculus [16]
  Activity: 8.84%
Mus musculus [17]
  Activity: 91 mg/dL
Rattus norvegicus [18]
  Activity: 147 mg/dL
[1]
  Ki: 6 nM
[2]
  EC50: > 10000 nM
[5]
  EC50: 3 nM
Mus musculus [19]
  Activity: 158 U l-1
Rattus norvegicus [20]
  Activity: 7.75%
Rattus norvegicus [21]
  Activity: 0.8 m equiv l-1
Mus musculus [22]
  Activity: 0.4 m equiv l-1
Mus musculus [23]
  Activity: 9.41%
Mus musculus [24]
  Activity: 62 mg/dL
[4]
  Ki: > 1000 nM
Mus musculus [25]
  Activity: 8.23%
Rattus norvegicus [26]
  Activity: 7.44%
Rattus norvegicus [27]
  Activity: 2199 mg/dL
Rattus norvegicus [28]
  Activity: 7.06%
Mus musculus [29]
  Activity: 233 mg/dL
Mus musculus [30]
  Activity: 9.33%
Rattus norvegicus [31]
  Activity: 98 U l-1
Rattus norvegicus [32]
  Activity: 0.38 m equiv l-1
Mus musculus [33]
  Activity: 309 mg/dL
Mus musculus [34]
  Activity: 0.45 m equiv l-1
Rattus norvegicus [35]
  Activity: 129 mg/dL
Rattus norvegicus [36]
  Activity: 136 U l-1
Mus musculus [37]
  Activity: 346 mg/dL
Mus musculus [38]
  Activity: 83 mg/dL
Mus musculus [39]
  Activity: 116 U l-1
Rattus norvegicus [40]
  Activity: 7.04%
Rattus norvegicus [41]
  Activity: 2462 mg/dL

## CC1(C)CCC(C)(C)c2cc(C3CCCc4oc(/C=C/C(=O)O)nc43)ccc21 (stereo not given)
[1]
  Ki: 158 nM
[5]
  EC50: 42 nM
[4]
  Ki: > 1000 nM

## CC1(C)CCC(C)(C)c2cc(C3CCCc4sc(CCC(=O)O)cc43)ccc21 (stereo not given)
[1]
  Ki: 200 nM
[2]
  EC50: > 10000 nM
[5]
  EC50: 97 nM
[4]
  Ki: > 1000 nM
